Source: PubChem BioAssay
VIM-2 inh: blocks Pseudomonas aeruginosa VIM-2 metallo-beta-lactamase; purified VIM-2, nitrocefin hydrolysis, epi-absorbance fluorescence; inhibition, % at 5.6 µM; 290,000 compounds, 0.89% hits;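 active = inhibition above the mean of all tested compounds plus 3 SD, cutoff set per screening run, cut at about 7.5% in these data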;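 also: red hydrolysis product quenches plate fluorescence so inhibitors raise well fluorescence; 0% = enzyme with DMSO and 100% = DMSO without enzyme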
PglD DTNB: PglD (C. jejuni) enzyme inhibition; purified PglD enzyme, DTNB colorimetric CoA detection; inhibition, % at 12.5 µM; 360,000 compounds, 0.098% hits; AID 602405; in the data active = inhibition above about 16%, passing the limit was not always enough
PDI inh: inhibitors of human protein disulfide isomerase; PDI insulin aggregation turbidity, A650, 90 min; 350,000 compounds, 0.052% hits; inhibition, % at 10 µM; P07237;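 active = mean inhibition across replicates of 30% or more, whatever share of single replicates reach that level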
IMP-1 inh-1: blocks Pseudomonas aeruginosa IMP-1 metallo-beta-lactamase; 290,000 compounds, 0.45% hits; purified IMP-1, nitrocefin hydrolysis, epi-absorbance fluorescence; AID 1556; inhibition, % at 5.6 µM;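 active = inhibition above the mean plus 3 SD of all compounds in the same screening run, cut at about 4.5% in these data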;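 also: 0% = IMP-1 with DMSO and 100% = DMSO wells lacking enzyme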
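System – purified recombinant IMP-1 beta-lactamase · Input – IMP-1 dispensed at 0.2 nM · Timing – 15 min preincubation plus 25 min reaction at 25 °C · Signal – Epi-absorbance fluorescence, 480 nm excitation, 530 nm emission · Measure – percent IMP-1 inhibition derived from blank-referenced optical density · Controls – Enzyme-plus-DMSO low control, enzyme-free DMSO high control · Replication – singlicate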
ERp5 inh: ERp5 (human) disulfide isomerase inhibition; 350,000 compounds, 0.05% hits; inhibition, % at 9.99 µM; ERp5 insulin aggregation, absorbance 650 nm, 90 min;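 active = mean replicate inhibition above about 25%, with every replicate also reaching it, limit read from the data, passing the limit was not always enough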
Target sequence (Q15084 whole entry, looked up): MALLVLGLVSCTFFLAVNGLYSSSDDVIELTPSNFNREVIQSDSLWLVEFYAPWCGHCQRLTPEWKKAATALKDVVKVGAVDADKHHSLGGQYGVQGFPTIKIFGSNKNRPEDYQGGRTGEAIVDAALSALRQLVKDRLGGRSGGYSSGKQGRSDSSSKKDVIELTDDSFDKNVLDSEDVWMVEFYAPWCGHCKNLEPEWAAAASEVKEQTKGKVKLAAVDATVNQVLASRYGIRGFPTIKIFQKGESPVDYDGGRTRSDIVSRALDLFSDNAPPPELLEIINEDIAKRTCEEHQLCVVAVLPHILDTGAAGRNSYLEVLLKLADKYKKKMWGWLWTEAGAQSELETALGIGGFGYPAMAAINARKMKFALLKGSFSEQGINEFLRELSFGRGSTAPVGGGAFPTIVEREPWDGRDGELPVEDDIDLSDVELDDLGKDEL
PvdQ inh: blocks Pseudomonas aeruginosa PvdQ acylase activity | inhibition, % at 10 µM | 340,000 compounds, 0.063% hits | purified PvdQ acylase, fluorescence plate reader | AID 488965; in the data active = inhibition above about 30%, passing the limit was not always enough;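 also: 0% = vehicle neutral wells and 100% = reference inhibitor wells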
IMP-1 inh-2: selectivity counter-screen for VIM-2 inhibitors: IMP-1 metallo-beta-lactamase inhibitors; 1,300 tested, under 10 active; shares compounds with VIM-2 inh; purified IMP-1, nitrocefin hydrolysis, epi-absorbance fluorescence; inhibition, % at 5.6 µM; AID 1856; call rule not given here;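 also: 0% = enzyme with vehicle and 100% = vehicle without enzyme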
VIM-2 FRET inh: inhibits VIM-2 in FRET assay to exclude epi-absorbance artifacts | 1,300 compounds, 23% hits | shares compounds with VIM-2 inh | purified VIM-2, CCF2 FRET substrate hydrolysis | inhibition, % at 5.6 µM;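 active = inhibition above the mean of all tested compounds plus 3 SD, cut at about 19% in these data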;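 also: 0% = VIM-2 plus DMSO and 100% = no enzyme wells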
TEM-1 counter: selectivity counter-screen for VIM-2 inhibitors: E. coli TEM-1 inhibitors; inhibition, % at 5.6 µM; AID 1866; Purified TEM-1, nitrocefin hydrolysis, epi-absorbance fluorescence; 1,300 compounds, 3% hits; shares compounds with VIM-2 inh;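 active = inhibition above that campaign's mean inhibition plus 3 SD, cut at about 0.46% in these data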;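 also: 0% = TEM-1 with DMSO and 100% = TEM-1 with 100 µM potassium clavulanate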
Target sequence (P62593 whole entry, looked up): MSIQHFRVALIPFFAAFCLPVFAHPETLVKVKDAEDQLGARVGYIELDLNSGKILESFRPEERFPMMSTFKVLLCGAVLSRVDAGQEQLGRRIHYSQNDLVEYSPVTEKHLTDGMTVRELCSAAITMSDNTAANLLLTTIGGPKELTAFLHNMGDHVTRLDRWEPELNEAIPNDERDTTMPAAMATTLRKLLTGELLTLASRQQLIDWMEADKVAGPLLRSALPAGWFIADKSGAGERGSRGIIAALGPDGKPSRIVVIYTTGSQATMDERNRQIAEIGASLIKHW
VIM-2 confirm 2: confirmation of P. aeruginosa VIM-2 metallo-beta-lactamase inhibitors | shares compounds with VIM-2 inh | purified VIM-2, nitrocefin hydrolysis, epi-absorbance | inhibition, % at 5.6 µM | 1,300 compounds, 96% hits | AID 2187;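 active = inhibition of the VIM-2 beta-lactamase enzyme above about 11% from the earlier first-round screen, limit read from the data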;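 also: 0% = VIM-2 with DMSO and 100% = buffer wells without enzyme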
Numbers without * were called inactive; u = inconclusive; x = no result shown. Hits are enriched below; roughly 1% of the tested compounds scored in any of these assays.

SMILES	VIM-2 inh	PglD DTNB	PDI inh	IMP-1 inh-1	ERp5 inh	PvdQ inh	IMP-1 inh-2	VIM-2 FRET inh	TEM-1 counter	VIM-2 confirm 2
O=C(Nc1cc([N+](=O)[O-])ccc1O)c1cccc([N+](=O)[O-])c1	-3	-6	8	-3	2	-10	x	x	x	x
C[C@@H]1CCCCO[C@@H](CN(C)C(=O)CCC(F)(F)F)[C@H](C)CN([C@H](C)CO)C(=O)c2cc(NS(=O)(=O)c3cccs3)ccc2O1	x	1	x	x	x	x	x	x	x	x
C=CCNC(=O)c1cc2c(=O)n3cccc(C)c3nc2s1	19*	5	-2	-3	3	-18	-2	-1	-4	26*
Cc1ccc(-c2nnc3c4ccccc4c(C)nn23)cc1NC(=O)CN1CCOCC1	-3	x	x	-4	x	x	x	x	x	x
C=C(C)CSc1cc(C)c(C#N)c2nc3ccccc3n12	17*	x	-22	2	2	-11	-3	4	-9	21*
O=C(C1CCC1)N1[C@@H](CO)[C@@H](c2ccccc2)C12CN(Cc1ccccc1)C2	x	x	x	x	9	x	x	x	x	x
COc1cc2oc3ccccc3c(=O)c2cc1OC	14*	3	x	-2	x	-4	-3	0	-4	18*
C[C@H](CO)N1C[C@H](C)[C@H](CN(C)CC2CC2)Oc2ncc(C#CC3(O)CCCC3)cc2C1=O	x	x	x	x	1	x	x	x	x	x
CNC(=O)C[C@@H]1CC[C@H]2[C@@H](COc3ccc(NC(=O)Nc4cccc(C)c4)cc3C(=O)N2C)O1	x	-3	x	x	-1	x	x	x	x	x
CCOC(=O)c1cnc(-n2nc(C)cc2C)nc1Nc1ccc(N(C)C)cc1	26*	1	4	-4	x	8	-5	-35	-5	75*
COc1ccc(-c2nnc3sc(CCN4C(=O)c5ccccc5C4=O)nn23)cc1	18*	-7	0	-2	x	-7	-2	-3	-3	4
COc1ccccc1-c1ccc2n(c1=O)C[C@@H]1[C@@H](CO)[C@H](C(=O)N3CCCCC3)[C@H]2N1CC1CC1	x	-1	x	x	2	x	x	x	x	x
O=C1NC[C@H](Cc2ccccc2)N(C[C@H]2CCCN2C[C@H](Cc2ccccc2)N2C[C@H](Cc3ccc(O)cc3)N(CC3CCCCCC3)C(=O)C2=O)C1=O	x	-3	u	x	-1	-22	x	x	x	x
C[C@@H]1CN([C@H](C)CO)S(=O)(=O)c2ccc(-c3ccc(C(=O)N(C)C)cc3)cc2O[C@@H]1CN(C)Cc1ccc2c(c1)OCO2	x	3	x	x	3	x	x	x	x	x
Cc1ccc2nc3c(c(Nc4ccc5c(c4)OCCO5)c2c1)CCC3	16*	-4	-18	-3	-9	4	-4	-2	-7	30*
COc1ccc(S(=O)(=O)N(C)C[C@@H]2Oc3c(NC(=O)c4nc5ccccc5s4)cccc3C(=O)N([C@@H](C)CO)C[C@@H]2C)cc1	x	1	x	x	5	x	x	x	x	x
C[n+]1ccc(/C=N/Nc2nc(Cl)c(C#N)c(Cl)c2Cl)cc1	43*	-4	-2	-8	6	11	-9	34*	-13	53*
CCOC(=O)c1cnc2c(CC)cccc2c1NCCCN1CCOCC1	24*	-2	2	0	-1	-5	-3	1	-4	33*
Cc1cc(-c2ccc(/C=N/n3cnnc3)o2)ccc1Cl	14*	x	-2	-2	3	-5	-2	-9	-2	37*
CCCc1cc(=O)oc2c(C)c(OCC(=O)NCCCn3ccnc3)ccc12	16*	-10	15	-1	-9	-3	-2	-12	-5	27*
C[C@@H]1CN([C@H](C)CO)C(=O)c2cc(NC(=O)CCC(F)(F)F)ccc2O[C@@H]1CN(C)C(=O)Nc1cccc2ccccc12	x	2	x	x	-9	x	x	x	x	x
COc1cc(Br)cc2cc(C(=O)OC3CCN(C)CC3)c(=O)oc12	14*	2	0	-1	x	-8	-3	1	-6	22*
CCC(C)NC(=O)c1cn(CC)c2ccc(S(=O)(=O)N(C)C)cc2c1=O (stereo unspecified)	-5	4	x	-2	3	-16	x	x	x	x
CN(CCCNC(=O)c1cc2c(Cl)nc3ccccc3c2s1)Cc1ccccc1	22*	4	0	1	1	-13	-2	2	-7	31*
CC(=O)Nc1ccc2ccccc2c1	-3	-2	2	-1	x	4	x	x	x	x
SMILES	VIM-2 inh	PglD DTNB	PDI inh	IMP-1 inh-1	ERp5 inh	PvdQ inh	IMP-1 inh-2	VIM-2 FRET inh	TEM-1 counter	VIM-2 confirm 2
O=C(NCCN1CCOCC1)c1cccn2c(=O)c3c4c(sc3nc12)CCCC4	17*	x	x	-1	x	x	-3	-1	-8	47*
O=C(O)CN1C(=O)c2cccc3c(Br)ccc1c23	0	-10	-3	-2	-3	-12	x	x	x	x
Cc1nnc2ccc(-c3cccc(NC(=O)c4ccco4)c3)nn12	15*	2	0	-1	9	-11	-2	1	-8	25*
Cc1ccc(-c2nn3cnnc3c3ccccc23)cc1C	24*	x	-6	-1	3	10	0	6	1.6*	39*
Nc1nc(/C=C/c2ccc(F)cc2)nc(-c2ccccc2O)n1	1	2	-4	1	8	5	x	x	x	x
O=C(Nc1ccc(-n2ccnc2P(=O)(O)c2ccccc2)cc1)c1ccccc1Cl	15*	-2	-7	-3	x	-5	-4	29*	-5	21*
O=C(CCN1C(=O)/C(=C/c2ccccc2F)SC1=S)NCCCn1ccnc1	37*	-2	9	-1	-10	-13	-2	44*	-8	41*
Cc1cccc(-c2n[nH]c(=S)n2-c2ccccc2)c1[N+](=O)[O-]	34*	x	5	-2	x	-16	-2	62*	-7	44*
c1ccc2c(c1)ncn2-c1ccc(-c2ccnc3ncnn23)cc1	30*	x	-4	-3	-2	-6	-2	-10	-3	65*
Cc1ccc(S(=O)(=O)N[C@H]2CC[C@@H](CCNC(=O)Nc3ccc(Cl)cc3)O[C@@H]2CO)cc1	x	2	x	x	0	x	x	x	x	x
Cc1ccc(Nc2c3c(nc4ncnn24)CCC3)cc1	17*	-9	-3	-1	2	-9	-3	1	-5	24*
O=Cc1c(NCc2ccc(Cl)cc2)c2ccccc2[nH]c1=O	14*	2	-4	-4	-1	-17	-3	38*	-6	24*
